Assay results as given in paper PMC6014630 (Tuberculosis (Edinburgh, Scotland), 2018).

Columns and labels:
[1] = system: human neutrophils, monocytes and lymphocytes; format: cell-based
[2] = system: lung cell populations of TDM-challenged C57BL/6 mice; experiment: In vivo cellular specificity of cFLFLFK-PEG12-Cy3 in TDM-challenged mouse lung; details: 50 µg i.v., 4 h circulation, 5 days after TDM; flow cytometry, n=3
How it was run: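 Female C57BL/6 mice (8 weeks, 18–20 g) received 100 µg TDM i.v. Five days later they got 50 µg Cy3-labelled test compound i.v. (n=3) or PBS (n=2). Lungs were digested 4 h later, and cells (2×10^6/mL in HBSS+) were live/dead stained 30 min on ice. They were blocked 30 min (40% mouse serum), plated at 1×10^6/well and mAb-stained. Flow cytometry acquired 100,000 live events. Gated populations were CD11b+Ly6G+, CD3+, CD11c+CD11b-, CD11b+CD11c+, CD11b+CD11c- and marker-negative. Each population's share of total Cy3 signal was pooled across mice.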

[3] = system: C57BL/6 mouse lung; experiment: TDM-induced lung granulomatous inflammation in mice; format: in vivo
How it was run: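 TDM was given via tail vein as an oil-in-water emulsion (100 µL, 100 µg), or vehicle alone. Day-5 lungs were H&E-stained for light microscopy (histology mice 6 weeks old). Flow cytometry used five TDM-treated mice (female, 8 weeks) with live/dead staining and mAb gating: CD11b+Ly6G+ neutrophils, CD3+ lymphocytes, CD11c+CD11b- alveolar macrophages, CD11b+CD11c+ macrophages/dendritic cells, CD11b+CD11c- monocytes/immature macrophages. Values are percentages of all living cells.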

[4] = five TDM-administered mice, day 5

Row | Substance | Cy3 MFI on neutrophils compared with monocytes and lymphocytes [1] | Dose dependence of binding to neutrophils, monocytes and lymphocytes [1] | Targeting of lymphocytes and other (antibody-negative) cells in the lung [2] | Lung histology (H&E) ([3]; 100 µg TDM i.v., day 5, versus vehicle emulsion) | Change in lung frequency of CD3+ lymphocytes ([3]; 100 µg TDM i.v., day 5, flow cytometry) | Frequency increase of lung neutrophils compared to vehicle-injected mice ([3]; 100 µg TDM i.v., day 5, flow cytometry, data not shown) | Percentage of alveolar macrophages relative to all living lung cells [3, 4] | Percentage of immature macrophages/monocytes relative to all living lung cells [3, 4] | Percentage of lymphocytes relative to all living lung cells [3, 4] | Percentage of macrophages/dendritic cells relative to all living lung cells [3, 4] | Percentage of neutrophils relative to all living lung cells [3, 4]
1 | cFLFLFK-PEG12-Cy3 | significantly higher | Dose-dependent binding was observed on all cell types | not targeted | – | – | – | – | – | – | – | –
2 | trehalose dimycolate [TDM] | – | – | – | patchy regions of granulomatous inflammation were observed | unchanged | 9.1% ± 6.4% | 6.3% ± 1.7% | 20.1% ± 3.1% | 10.7% ± 2.5% | 17.7% ± 7.7% | 9.2% ± 3.7%
